NR2E3 ag-1: NR2E3 agonists in two-hybrid cells, primary screen, cell-based, luminescence, CHO-S, Gal4-NCOR/VP16-NR2E3 | Photoreceptor-specific nuclear receptor (Homo sapiens), Q9Y5X4 | AID 602229, 2012 | 0.35% of 360,000 active | luciferase | inhibition of corepressor binding, % at 3.98 µM;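 active means inhibition above the mean of all tested compounds plus 3 SD, cut at about 70% in these data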;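 further: 0% = DMSO with NR2E3 transfected cells and 100% = cells lacking NR2E3 construct; higher means lower luciferase signal from less NR2E3 corepressor binding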
NR2E3 ag-2: inhibitors of NR2E3-RetCOR corepressor binding, primary screen, NR2E3 agonist project, biochemical, TR-FRET, GST-NR2E3, biotin-RetCOR | Photoreceptor-specific nuclear receptor (Homo sapiens), Q9Y5X4 | 1536-well | inhibition of corepressor binding, % at 4.78 µM | 0.12% of 320,000 active;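 active means percent inhibition above the cutoff of mean plus 3 SD of all tested compounds, set per screening campaign, cut at about 20% in these data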;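 further: 0% = DMSO wells and 100% = biotin wells as full block of FRET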
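Material: NR2E3–RetCOR corepressor complex / Incubation: Compound–protein incubation for 5 h at 4 °C / Dosing: compound at 4.8 µM, single dose / Detection: time-resolved FRET / Benchmarks: high control biotin, low control 0.6% DMSO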
NR1D1 modulator: modulators of Rev-erb alpha DNA binding, primary screen, biochemical, FITC-DNA, fluorescence polarization, uHTS. AID 1259318, 2017. activity, % at 10 µM. Rev-erbα–FITC-DNA binding, 90 min. 0.79% of 370,000 active. Nuclear receptor subfamily 1 group D member 1 (Homo sapiens), P20393;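 active means activity above about 14%, limit read from the data; passing the limit was not always enough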;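 further: 0% = DMSO wells with 35 nM protein and 100% = DMSO wells with 750 nM protein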
PG9 Ab binder: binders of HIV-1 gp120 antibody PG9, primary screen, biochemical, TR-FRET; inhibition, % at 6.7 µM; 0.43% of 360,000 active; AID 624416, 2012; HIV-1 gp120 / PG9 antibody interaction; TR-FRET gp120-PG9 antibody binding; in the data active means inhibition above about 8.5%
GalR3 antag: GalR3 antagonists in HEK293 cells, primary screen, cell-based, fluorescence readout; AID 651719, 2012; inhibition, % at 3 µM; 0.44% of 360,000 active; HEK293 GalR3-CNG cAMP membrane potential fluorescence; galR3 body fused to GalR1 C-terminus;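 active means inhibition above the screen-wide average plus 3 SD, cut at about 13% in these data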;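 further: forskolin and galanin both at EC90 stimulate the cells; cAMP rise reported by CNG channel membrane potential dye signal; 0% = forskolin plus galanin with DMSO and 100% = forskolin alone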
Target sequence (O60755 1-299 limits assumed): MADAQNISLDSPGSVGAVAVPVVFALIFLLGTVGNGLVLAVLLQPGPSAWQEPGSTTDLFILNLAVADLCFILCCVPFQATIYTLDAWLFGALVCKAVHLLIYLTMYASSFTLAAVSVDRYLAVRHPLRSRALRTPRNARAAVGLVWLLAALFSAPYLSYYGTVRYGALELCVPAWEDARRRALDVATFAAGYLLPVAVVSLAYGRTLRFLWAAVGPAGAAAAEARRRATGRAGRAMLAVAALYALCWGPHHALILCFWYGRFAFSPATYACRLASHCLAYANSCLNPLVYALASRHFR
NR1D1 mod conf: modulators of Rev-erb alpha DNA binding, confirmation, biochemical, FITC-DNA, fluorescence polarization, single point; shares compounds with NR1D1 modulator; 90 min; activation, % at 25 µM; 61% of 3,000 active; AID 1259319, 2017;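 active means activation at or above a set limit, or at least 3 SD above the negative control mean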;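 further: 0% = 35 nM protein with DMSO and 100% = 750 nM protein high control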
RORg DNA counter: modulation of RORgamma DNA binding, dose response, counter-screen for Rev-erb alpha modulator project, biochemical, fluorescence polarization, FITC-DNA; shares compounds with NR1D1 modulator; purified RORgamma protein-FITC-DNA binding; IC50, µM; 8% of 910 active;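 active means Compounds whose fitted half-maximal concentration for disrupting protein-DNA binding is below 10 micromolar; the record names Rev-erb in its text, so the target is in doubt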
* hit, by the source's call; i = inactive; nt = not tested or not shown. A selection: hits, their analogues and other compounds. The true share with any hit is near 1.8%.

SMILES | NR2E3 ag-1 | NR2E3 ag-2 | NR1D1 modulator | PG9 Ab binder | GalR3 antag | NR1D1 mod conf | others
C(=C\c1ccccc1)/CSc1nnc(Cc2cccs2)n1-c1ccccc1 | nt | nt | 1 | nt | nt | nt
COc1ccc(C(=O)Nc2nc(C)c(C(C)=O)s2)cc1S(=O)(=O)N1CCOCC1 | -29 | 3 | 58* | 0 | -5 | 144* | RORg DNA counter=>40
CCCCC(=O)N1CCC(NS(=O)(=O)c2ccc3c(c2)CCN3C(C)=O)CC1 | nt | nt | -3 | nt | nt | nt
CCOCCCNC(=O)c1cc(-c2ccc(Br)s2)nc2ccccc12 | -19 | -46 | 21* | -29 | -12 | -15
O=c1[nH]c(/C=C/c2ccccc2OC(F)F)nc2c1cnn2-c1ccccc1 | -16 | -3 | 24* | 3 | 0 | 5
Cn1c(=O)c(NCCc2ccccc2)c2c3c(cccc31)C(=O)c1ccccc1-2 | -27 | 8 | 97* | 4 | -5 | 69* | RORg DNA counter=>40
COc1cccc(-c2nnc(SCc3cc(C)ccc3C)n2Cc2ccco2)c1 | nt | nt | 0 | nt | nt | nt
CN(C)c1ncnc2c1ncn2C1OC(CO)C(O)C1O (stereo unspecified) | 22 | 3 | 5 | -1 | 0 | nt
O=C(NCc1ccc(F)cc1)c1c(O)c2cccc3c2n(c1=O)CCC3 | -11 | 3 | 37* | 1 | -2 | 11
Cc1cc(N2C(=O)C(O)=C(C(=O)c3ccco3)C2c2cccc(O)c2)no1 (stereo unspecified) | -6 | 3 | -2 | 0 | -8 | nt
Clc1ccccc1NN(Cc1ccccn1)c1ccccc1Cl | -12 | nt | 2 | 1 | -8 | nt
COc1ccc(OC)c(S(=O)(=O)Nc2ccc3c(c2)N(C(C)=O)CCC3)c1 | 8 | -5 | 4 | -1 | -9 | nt
Cc1ccc2nc(-c3ccc(NC(=O)CN4CCN(c5ccccn5)CC4)cc3)sc2c1 | -112 | -2 | 21* | 0 | 0 | 13
C[C@]12C=CC(=O)C=C1CCC1C2C(=O)C[C@@]2(C)C1CC[C@]2(O)C(=O)CO (stereo partly specified) | nt | nt | -2 | nt | nt | nt
CCNC(=O)C[C@H]1CC[C@H]2[C@@H](COc3ccc(NC(=O)c4ccc5c(c4)OCO5)cc3C(=O)N2C)O1 | nt | nt | 141* | nt | nt | 48* | RORg DNA counter=>40
CCOC(=O)N1CCC(NC(=O)c2cc(C)c3c(C)nn(-c4ccccc4)c3n2)CC1 | -8 | -1 | 19* | -1 | -5 | -13
CN(C)c1ccc2nc3c(=O)[nH]c(=O)nc-3n(CC(O)C(O)C(O)CO)c2c1 (stereo unspecified) | 0 | -9 | 33* | -14 | -8 | 37* | RORg DNA counter=i
O=C(N[C@H]1C[C@@H]2O[C@@H](CO)CC[C@@H]2O[C@@H]1CCc1ccc(-c2cccnc2)cc1)c1cccc(F)c1 | nt | nt | -4 | nt | nt | nt
CC[n+]1c(/C=C/c2c[nH]c3ccccc23)ccc2cc(C)ccc21 | nt | nt | 126* | -14 | -10 | 102* | RORg DNA counter=>40
COc1ccc(OC)c(/C=N\NC(=O)c2ccc(-c3ccccc3)cc2)c1 | -41 | nt | -2 | -2 | -2 | nt
COc1ccc(CNC(=O)c2[nH]c(C(F)(F)F)nc2-c2ccccc2)cc1OC | 13 | nt | 3 | 1 | -1 | nt
Cc1csc(NC(=O)c2cc3c(C)nn(Cc4ccccc4Cl)c3s2)n1 | -10 | -2 | 22* | 2 | -5 | 17*
Cc1cc2ccccc2nc1SCC(=O)NC1CCCCC1 | -13 | 3 | 4 | 6 | 2 | nt
O=C(Cn1c(=O)c(=O)n(Cc2ccccc2)c2ccc(Cl)cc21)Nc1ccc(F)cc1F | 1 | 1 | 29* | -2 | 10 | 12
CC(=O)c1nn(-c2ccccc2)cc1C(=O)c1cccc(Br)c1 | -7 | 1 | -2 | 0 | 1 | nt
CCCCCCCCCC(=O)OCCN1CCN(CCCN2c3ccccc3Sc3ccc(C(F)(F)F)cc32)CC1 | nt | nt | -1 | nt | nt | nt
